In the library only some 2.3% were active in any assay of this set; here they are far more common.
ARFGAP1 inhibitor: inhibitors of rat ARFGAP1 GAP activity, primary screen, biochemical, fluorescence polarization, GDP tracer; Arfgap1-stimulated ARF1 GTP hydrolysis, GDP FP detection; hit rate 0.26% among 360,000; AID 651572, 2012; ADP-ribosylation factor GTPase-activating protein 1 (Rattus norvegicus), Q62848; inhibition, % at 16.5 µM;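 active = inhibition above a per-plate limit, mean inhibition of low control wells plus 3 SD, cut at about 25% in these data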
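System: truncated rat Arfgap1 GAP domain / Benchmarks: high control wells lacking Arfgap1, low control full reaction with DMSO / Times: compound-enzyme preincubation 20 min, reaction 120 min, detection 60 min, 25 °C / Repeats: one replicate per compound / Also added: human ARF1(Δ1-17)-GTP substrate / Measured by: Tracer-displacement fluorescence polarization with EDTA stop, 620/688 nm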
sPLA2-III inh: human group III sPLA2 inhibitors, primary screen, biochemical, QFRET, BODIPY PC-A2 liposome substrate. AID 743126, 2013. inhibition, % at 12.2 µM. hit rate 0.56% among 370,000. QFRET BODIPY PC-A2 liposome hydrolysis, fluorescence. Group 3 secretory phospholipase A2 (Homo sapiens), Q9NZ20;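 active = inhibition above mean plus 3 SD of compounds lying within the high and low control bounds, cut at about 19% in these data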
ASAP1 inh: inhibitors of human ASAP1 ArfGAP activity, primary screen, biochemical, fluorescence polarization. Arf-GAP with SH3 domain, ANK repeat and PH domain-containing protein 1 (Homo sapiens), …. ASAP1-stimulated ARF1 GTP hydrolysis, GDP FP detection. inhibition, % at 16.5 µM. hit rate 0.19% among 360,000; in the data active = inhibition above about 25%
Target sequence (Q9ULH1 325-724 limits assumed): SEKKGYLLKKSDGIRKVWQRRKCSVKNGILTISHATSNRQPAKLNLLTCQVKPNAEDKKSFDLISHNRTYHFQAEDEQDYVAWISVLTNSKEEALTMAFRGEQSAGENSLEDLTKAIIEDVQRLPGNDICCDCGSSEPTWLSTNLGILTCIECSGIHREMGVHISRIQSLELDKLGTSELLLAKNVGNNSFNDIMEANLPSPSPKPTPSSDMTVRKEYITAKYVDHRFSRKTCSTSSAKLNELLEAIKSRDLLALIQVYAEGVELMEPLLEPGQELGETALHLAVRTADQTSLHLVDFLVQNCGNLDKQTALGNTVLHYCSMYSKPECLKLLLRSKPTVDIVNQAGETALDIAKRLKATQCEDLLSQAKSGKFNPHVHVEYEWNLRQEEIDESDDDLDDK
Calb FLC: C. albicans growth inhibition with fluconazole, primary screen, CaCi-2 strain, Alamar Blue fluorescence. C. albicans CaCi-2 + fluconazole, 48 h. growth inhibition, % (test concentration not listed). hit rate 0.57% among 300,000. AID 1979, 2009;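 active = growth inhibition above about 58% in most replicates, limit read from the data, passing the limit was not always enough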;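 also: all wells also contain fluconazole at 8 µg/ml as a sub-toxic cotreatment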
SKKanGAS inh: S. pyogenes SKKanGAS growth inhibitors in kanamycin, primary screen, streptokinase expression inhibitor project, SKKanGAS strain, BacTiter-Glo luminescence | 6 h | inhibition, % at 7.5 µM | hit rate 1.3% among 300,000 | AID 1662, 2009;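 active = mean replicate score, as percent of positive control median, at least 50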;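 also: strain carries kanamycin resistance gene driven by streptokinase promoter and grows in 40 µg/ml kanamycin; loss of luminescence reflects streptokinase promoter inhibition or plain growth inhibition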
hGIII sPLA2 conf: human group III sPLA2 inhibitors, confirmation, biochemical, QFRET, triplicate | shares compounds with sPLA2-III inh | recombinant hGIII-sPLA2, BODIPY PC-A2 QFRET fluorescence | inhibition, % at 12.2 µM | hit rate 34% among 2,000;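 active = mean inhibition across triplicates above the hit cutoff set in the earlier primary screen, cut at about 19% in these data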
535nm interf: 535nm fluorescence optical interference, confirmation, artefact control for HGIII-sPLA2 inhibitor project, biochemical, QFRET | shares compounds with sPLA2-III inh | BODIPY FL product fluorescence interference | inhibition, % at 12.2 µM | AID 743282, 2014 | hit rate 8.5% among 2,000;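 active = average inhibition above the solvent-only control mean plus 3 SD, cut at about 6% in these data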
Numbers stand for hits; n = inactive; x = no result shown.

SMILES	ARFGAP1 inhibitor	sPLA2-III inh	ASAP1 inh	Calb FLC	SKKanGAS inh	hGIII sPLA2 conf	535nm interf
O=C(CN1C(=O)CN=C(c2ccccc2)c2cc(Cl)ccc21)NC1CCCCC1	x	n	x	x	x	x	x
CC(=Nc1ccccc1N)c1c(O)n(C)c(=O)n(C)c1=O	n	20	n	n	n	n	n
Cc1cc(-c2cc(C)c(N)c(C)c2)cc(C)c1N	n	22	n	x	x	22	n
CC1OC(OC2CC(O)C3(CO)C4C(O)CC5(C)C(C6=CC(=O)OC6)CCC5(O)C4CCC3(O)C2)C(O)C(O)C1O (stereo unspecified)	n	28	n	x	x	n	n
Cc1ccc(N)cc1C	n	n	n	x	x	x	x
Cc1ccccc1CCC[C@H](CC1CCCCC1)CN(C)C(=O)Oc1ccccc1	x	n	x	x	x	x	x
CC(=NCCc1ccccc1)c1c(O)n(C)c(=O)n(C)c1=O	n	n	n	n	n	x	x
